In ChEMBL document CHEMBL3763087, “Picrajavanicins A-G, Quassinoids from Picrasma javanica Collected in Myanmar” (J Nat Prod, 2015):
pIC50: −log10 of the molar value.

Columns and labels:
Format in all cases: functional, cell-based
[1] = Antiproliferative activity against human PANC1 cells after 72 hrs by WST-8 assay; details: PANC-1, 72 h
How it was run: (§1)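 The procedure follows an earlier report. Human A549 lung adenocarcinoma and HeLa cervix adenocarcinoma lines came from RCB; PANC-1 pancreatic epithelioid carcinoma, PSN-1 pancreatic adenocarcinoma and MDA-MB-231 breast adenocarcinoma came from ATCC. All were maintained in-house and grown in 96-well plates. Cell absorbance was read on a microplate reader and IC50 derived. 5-Fluorouracil served as positive control.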

[2] = test system: PSN1; assay: Antiproliferative activity against human PSN1 cells after 72 hrs by WST-8 assay; details: PSN1, 72 h; how it was run: as §1
[3] = test system: HeLa; assay: Antiproliferative activity against human HeLa cells after 72 hrs by WST-8 assay; how it was run: as §1
[4] = test system: A549; assay: Antiproliferative activity against human A549 cells after 72 hrs by WST-8 assay; details: A549, 72 h; how it was run: as §1
[5] = test system: MDA-MB-231; assay: Antiproliferative activity against human MDA-MB-231 cells after 72 hrs by WST-8 assay; details: MDA-MB-231, 72 h; how it was run: as §1

Compound `COC1=C(OC)C(=O)[C@@]2(C)[C@H](C1)C[C@H]1OC(=O)C[C@H]3C(C)=C(OC)C(=O)[C@H]2[C@@]13C` has a pIC50 [1] of less than 5.00, a pIC50 [2] of less than 5.00 and a pIC50 [3] of less than 5.00. The pIC50 [4] was less than 5.00 and the pIC50 [5] was less than 5.00.

Work on `COC1=C(C)[C@@H]2CC(=O)O[C@@H]3C[C@H]4CC[C@H](O)C(=O)[C@]4(C)[C@@H](C1=O)[C@@]32C` yielded a pIC50 [1] of less than 5.00, a pIC50 [2] of less than 5.00 and a pIC50 [3] of less than 5.00. For the same compound, the pIC50 [4] was less than 5.00 and the pIC50 [5] was less than 5.00.

`COC1=C(C)[C@]2(O)CC(=O)O[C@@H]3C[C@H]4CC[C@H](O)C(=O)[C@]4(C)[C@@H](C1=O)[C@@]32C` showed a pIC50 [1] of less than 5.00, a pIC50 [2] of less than 5.00 and a pIC50 [3] of less than 5.00. The pIC50 [4] was less than 5.00 and the pIC50 [5] was less than 5.00.

`O=c1[nH]cc(F)c(=O)[nH]1` [FLUOROURACIL] gave a pIC50 [1] of 6.40, a pIC50 [2] of 5.06 and a pIC50 [3] of 5.19. The pIC50 [4] was 5.05 and the pIC50 [5] was 5.96.

In the case of `COC1=CC[C@@H]2C[C@H]3OC(O)C[C@H]4C(C)=C(OC)C(=O)[C@H]([C@@]2(C)C1=O)[C@@]34C` (stereo not given in full), the pIC50 [1] was less than 5.00, the pIC50 [2] was less than 5.00 and the pIC50 [3] was less than 5.00. For the same compound, the pIC50 [4] was less than 5.00 and the pIC50 [5] was less than 5.00.

With `COC1=CC[C@@H]2C[C@H]3OC(=O)C[C@H]4C(C)=C(OC)C(=O)[C@H]([C@@]2(C)C1=O)[C@@]34C` the pIC50 [1] was less than 5.00, the pIC50 [2] was less than 5.00 and the pIC50 [3] was less than 5.00. The pIC50 [4] was less than 5.00 and the pIC50 [5] was less than 5.00.

Work on `COC1=C(C)[C@@H]2CC(=O)O[C@@H]3C[C@H]4CC[C@H](OC)C(=O)[C@]4(C)[C@@H](C1=O)[C@@]32C` yielded a pIC50 [1] of less than 5.00, a pIC50 [2] of less than 5.00 and a pIC50 [3] of less than 5.00. The pIC50 [4] was less than 5.00 and the pIC50 [5] was less than 5.00.

Compound `COC1=CC[C@@H]2C[C@H]3OC(=O)C=C4C(CO)=C(OC)C(=O)[C@H]([C@@]2(C)C1=O)[C@]43C` has a pIC50 [1] of less than 5.00, a pIC50 [2] of less than 5.00 and a pIC50 [3] of less than 5.00. For the same compound, the pIC50 [4] was less than 5.00 and the pIC50 [5] was less than 5.00.

For `COC1=C(OC)C(=O)[C@@]2(C)[C@H](C1)C[C@H]1OC(=O)C[C@@]3(O)C(C)=C(OC)C(=O)[C@H]2[C@@]13C`, the pIC50 [1] was less than 5.00, the pIC50 [2] was less than 5.00 and the pIC50 [3] was less than 5.00. For the same compound, the pIC50 [4] was less than 5.00 and the pIC50 [5] was less than 5.00.

Work on `COC1=CC[C@@H]2C[C@H]3OC(=O)C=C4C(C)=C(OC)C(=O)[C@H]([C@@]2(C)C1=O)[C@]43C` yielded a pIC50 [1] of less than 5.00, a pIC50 [2] of less than 5.00 and a pIC50 [3] of less than 5.00. It also gave a pIC50 [4] of less than 5.00 and a pIC50 [5] of less than 5.00.

With `COC1=CC[C@@H]2C[C@H]3OC(=O)C[C@H]4C(C=O)=C(OC)C(=O)[C@H]([C@@]2(C)C1=O)[C@@]34C` the pIC50 [1] was less than 5.00, the pIC50 [2] was less than 5.00 and the pIC50 [3] was less than 5.00. The pIC50 [4] was less than 5.00 and the pIC50 [5] was less than 5.00.
